Tests used:
[1] = molecular target: T1, Serotonin 2 (5-HT2) receptor (Rattus norvegicus, UniProt P30994+P08909+P14842); assay: In vitro antagonistic activity against the contraction induced by 5-HT through 5-HT2 receptor in rat thoracic aortic strips; type: functional
Method in brief: (§1)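 Rat thoracic aortic strips, isometric tension; equilibrated 120 min, primed with 60 mM KCl. Cumulative 5-HT (0.1-100 μM) curve, wash, 1 h later second cumulative 5-HT curve with test drug present. pA2 from the concentration-response curves where blockade is competitive (otherwise noncompetitive); single determination.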

[2] = molecular target: T2, Adrenergic receptor alpha-1 (Rattus norvegicus, UniProt P15823+P23944+P43140); assay: In vitro antagonistic activity tested against the contraction induced by phenylephrine through Alpha-1 adrenergic receptor in rat thoracic aortic strips; type: functional
T2 sequence (P15823 whole entry): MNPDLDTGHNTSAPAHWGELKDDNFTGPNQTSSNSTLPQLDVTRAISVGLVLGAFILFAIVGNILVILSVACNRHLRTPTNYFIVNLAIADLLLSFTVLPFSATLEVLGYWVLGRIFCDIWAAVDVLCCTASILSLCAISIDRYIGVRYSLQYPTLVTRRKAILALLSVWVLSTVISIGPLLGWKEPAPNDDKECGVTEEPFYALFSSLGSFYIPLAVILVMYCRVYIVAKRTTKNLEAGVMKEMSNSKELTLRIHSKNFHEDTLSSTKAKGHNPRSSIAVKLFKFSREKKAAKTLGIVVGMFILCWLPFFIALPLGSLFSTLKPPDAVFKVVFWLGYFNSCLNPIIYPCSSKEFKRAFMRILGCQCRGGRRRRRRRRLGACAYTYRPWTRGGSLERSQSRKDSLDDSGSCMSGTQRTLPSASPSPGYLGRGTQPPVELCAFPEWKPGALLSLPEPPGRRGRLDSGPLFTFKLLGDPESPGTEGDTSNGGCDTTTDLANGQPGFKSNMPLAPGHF
T2 sequence (P23944 whole entry): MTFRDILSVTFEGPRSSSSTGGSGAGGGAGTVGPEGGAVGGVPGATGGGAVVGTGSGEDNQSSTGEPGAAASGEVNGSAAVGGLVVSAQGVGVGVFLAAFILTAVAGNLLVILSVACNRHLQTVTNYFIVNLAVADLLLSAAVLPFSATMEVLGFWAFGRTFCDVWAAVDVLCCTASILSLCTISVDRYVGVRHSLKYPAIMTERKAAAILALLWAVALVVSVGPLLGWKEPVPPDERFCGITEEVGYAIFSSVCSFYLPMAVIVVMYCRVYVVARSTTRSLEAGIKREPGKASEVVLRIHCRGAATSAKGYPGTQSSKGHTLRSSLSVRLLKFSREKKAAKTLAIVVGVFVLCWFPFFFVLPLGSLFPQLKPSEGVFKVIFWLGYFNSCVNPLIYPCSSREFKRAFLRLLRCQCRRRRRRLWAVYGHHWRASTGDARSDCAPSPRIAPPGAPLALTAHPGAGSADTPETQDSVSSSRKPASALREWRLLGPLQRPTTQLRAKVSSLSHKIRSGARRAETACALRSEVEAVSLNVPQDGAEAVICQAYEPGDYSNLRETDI
T2 sequence (P43140 whole entry): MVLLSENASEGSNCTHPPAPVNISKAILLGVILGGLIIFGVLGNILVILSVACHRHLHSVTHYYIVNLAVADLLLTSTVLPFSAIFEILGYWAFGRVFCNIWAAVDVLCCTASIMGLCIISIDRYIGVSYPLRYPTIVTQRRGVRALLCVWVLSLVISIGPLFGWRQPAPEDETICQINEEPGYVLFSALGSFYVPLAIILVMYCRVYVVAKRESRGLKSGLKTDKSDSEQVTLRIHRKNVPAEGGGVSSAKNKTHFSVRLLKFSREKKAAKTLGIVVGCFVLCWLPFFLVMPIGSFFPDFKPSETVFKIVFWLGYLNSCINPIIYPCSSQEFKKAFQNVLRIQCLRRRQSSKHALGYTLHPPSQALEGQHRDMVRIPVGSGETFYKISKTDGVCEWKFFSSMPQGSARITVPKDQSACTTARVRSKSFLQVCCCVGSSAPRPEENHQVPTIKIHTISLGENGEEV
Method in brief: (§2)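 Rat thoracic aortic strips, isometric tension; equilibrated 120 min, primed with 60 mM KCl. Cumulative phenylephrine (0.01-10 μM) curve, wash, 1 h later second cumulative curve with test drug present. pA2 from the concentration-response curves where blockade is competitive (otherwise noncompetitive); single determination.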

[3] = molecular target: T3, Serotonin 2 (5-HT2) receptor (Rattus norvegicus) (UniProt P30994+P08909+P14842); assay: In vivo inhibitory activity of 10 mg/kg compound in rats against elevation of BP caused by 5-HT (300 ug/kg, iv) through 5-hydroxytryptamine 2 receptor 1 hr after oral administration; type: functional, organism-based; parameters: dose 10 mg/kg
T3 sequence (P08909 whole entry, looked up): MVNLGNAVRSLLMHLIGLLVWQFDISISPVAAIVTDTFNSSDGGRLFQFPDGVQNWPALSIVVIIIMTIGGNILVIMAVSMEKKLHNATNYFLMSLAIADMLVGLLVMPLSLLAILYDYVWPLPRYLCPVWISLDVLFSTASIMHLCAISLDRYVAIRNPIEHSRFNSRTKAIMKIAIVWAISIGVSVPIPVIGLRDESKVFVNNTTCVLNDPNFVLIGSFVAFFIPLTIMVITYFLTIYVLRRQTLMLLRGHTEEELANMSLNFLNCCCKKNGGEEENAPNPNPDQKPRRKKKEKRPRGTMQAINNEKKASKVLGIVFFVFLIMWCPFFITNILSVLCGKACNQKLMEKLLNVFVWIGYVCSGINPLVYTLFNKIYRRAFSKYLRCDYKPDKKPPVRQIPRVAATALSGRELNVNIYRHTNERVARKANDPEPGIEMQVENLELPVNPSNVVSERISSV
T3 sequence (P14842 whole entry, looked up): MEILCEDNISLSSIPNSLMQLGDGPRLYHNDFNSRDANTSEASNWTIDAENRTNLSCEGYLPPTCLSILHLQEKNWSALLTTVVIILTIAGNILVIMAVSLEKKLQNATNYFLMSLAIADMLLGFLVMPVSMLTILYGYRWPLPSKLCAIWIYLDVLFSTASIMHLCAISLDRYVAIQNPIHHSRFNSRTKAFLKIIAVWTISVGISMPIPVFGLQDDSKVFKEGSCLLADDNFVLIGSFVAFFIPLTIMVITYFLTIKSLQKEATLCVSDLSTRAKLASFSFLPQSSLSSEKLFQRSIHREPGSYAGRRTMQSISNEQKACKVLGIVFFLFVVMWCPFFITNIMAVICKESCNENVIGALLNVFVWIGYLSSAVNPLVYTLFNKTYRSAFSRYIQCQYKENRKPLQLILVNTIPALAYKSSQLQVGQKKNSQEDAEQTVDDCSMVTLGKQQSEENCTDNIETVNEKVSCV
T3 sequence (P30994 whole entry, looked up): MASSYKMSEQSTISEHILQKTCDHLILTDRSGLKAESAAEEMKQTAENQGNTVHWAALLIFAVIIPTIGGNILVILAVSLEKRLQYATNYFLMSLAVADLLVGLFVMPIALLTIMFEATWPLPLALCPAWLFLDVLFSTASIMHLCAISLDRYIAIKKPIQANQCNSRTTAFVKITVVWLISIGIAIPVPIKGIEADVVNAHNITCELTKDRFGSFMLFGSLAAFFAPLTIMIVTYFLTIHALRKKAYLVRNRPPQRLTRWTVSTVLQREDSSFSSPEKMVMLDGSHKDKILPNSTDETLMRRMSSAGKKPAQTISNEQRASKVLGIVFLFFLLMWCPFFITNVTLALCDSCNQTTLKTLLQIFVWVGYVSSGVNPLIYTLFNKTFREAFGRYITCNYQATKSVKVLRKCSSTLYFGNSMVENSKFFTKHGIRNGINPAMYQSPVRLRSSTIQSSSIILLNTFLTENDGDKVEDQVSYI
Method in brief: (§3)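 Male SD rats anesthetized with urethane (1 g/kg ip) plus alpha-chloralose (80 mg/kg ip). Carotid arterial catheter to a pressure transducer, venous catheter for injection. After oral drug or vehicle, 5-HT 300 μg/kg iv. The pressor phase following the brief hypotensive phase was measured and expressed as % inhibition, mean ± SEM.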

[4] = molecular target: T4, Adrenergic receptor alpha-1 (Rattus norvegicus) (UniProt P15823+P23944+P43140); assay: In vivo inhibitory activity in rats against elevation of blood pressure caused by phenylephrine (30 ug/kg, iv) through Alpha-1 adrenergic receptor, after 1 hr oral administration at dose of 10 mg/kg; type: functional, organism-based; parameters: dose 10 mg/kg
Method in brief: (§4)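 Male SD rats under urethane (1 g/kg ip) and alpha-chloralose (80 mg/kg ip). Blood pressure recorded via carotid catheter and transducer, iv dosing via venous catheter. After oral drug or vehicle, phenylephrine 30 μg/kg iv. The pressor rise was expressed as % inhibition, mean ± SEM.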

[5] = molecular target: T4, Adrenergic receptor alpha-1 (Rattus norvegicus); assay: In vivo inhibitory activity in rats against elevation of blood pressure caused by phenylephrine (30 ug/kg, iv) through alpha-1 receptor after 1 hr of oral administration at the dose of 10 mg/kg; type: functional, organism-based; parameters: dose 10 mg/kg; method in brief: as §4
Mus musculus [6] = assay: The inhibition of compound was measured for 5 min in head twitches of mice induced by 5-HTP(100 mg/kg, ip) at the dose of 3 mg/kg; type: functional
Method in brief: (§5)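 Mice received drug orally 1 h before 5-HTP (100 mg/kg ip). Head twitches were counted for 5 or 8 min, starting 30 min after 5-HTP. Results are % inhibition versus controls (n = 6), with n = 4 per treated dose.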

Mus musculus [7] = assay: The inhibition of compound was measured for 8 min in head twitches of mice induced by 5-HTP(100 mg/kg, ip) at the dose of 1 mg/kg; type: functional; method in brief: as §5
[8] = molecular target: T3, Serotonin 2 (5-HT2) receptor (Rattus norvegicus); assay: In vivo inhibitory activity of 3 mg/kg compound in rats against elevation of BP caused by 5-HT (300 ug/kg, iv) through 5-hydroxytryptamine 2 receptor 1 hr after oral administration; type: functional, organism-based; parameters: dose 3 mg/kg; method in brief: as §3
[9] = molecular target: T3, Serotonin 2 (5-HT2) receptor (Rattus norvegicus); assay: (§6) In vitro antagonistic activity against the contraction induced by 5-HT through 5-hydroxytryptamine 2 receptor in rat thoracic aortic strips; type: functional; settings: concentration not given here; method in brief: as §1
[10] = molecular target: T3, Serotonin 2 (5-HT2) receptor (Rattus norvegicus); assay: In vivo inhibitory activity of 10 mg/kg compound in rats against elevation of BP caused by 5-HT (300 ug/kg, iv) through 5-hydroxytryptamine 2 receptor 3h after oral administration; type: functional, organism-based; parameters: dose 10 mg/kg; method in brief: as §3
Mus musculus [11] = assay: The inhibition of compound was measured for 8 min in head twitches of mice induced by 5-HTP(100 mg/kg, ip) at the dose of 0.1 mg/kg; type: functional; method in brief: as §5
[12] = molecular target: T3, Serotonin 2 (5-HT2) receptor (Rattus norvegicus); assay: In vivo inhibitory activity of 3 mg/kg compound in rats against elevation of BP caused by 5-HT (300 ug/kg, iv) through 5-hydroxytryptamine 2 receptor 3h after oral administration; type: functional, organism-based; parameters: dose 3 mg/kg; method in brief: as §3
Mus musculus [13] = assay: The inhibition of compound was measured for 8 min in head twitches of mice induced by 5-HTP(100 mg/kg, ip) at the dose of 0.3 mg/kg; type: functional; method in brief: as §5
[14] = molecular target: T1, Serotonin 2 (5-HT2) receptor; assay: In vitro antagonistic activity tested against the contraction induced by 5-HT through 5-hydroxytryptamine 2 receptor in rat thoracic aortic strips; type: functional
Mus musculus [15] = assay: The inhibition of compound was measured for 5 min in head twitches of mice induced by 5-HTP(100 mg/kg, ip) at the dose of 10 mg/kg; type: functional; method in brief: as §5
[16] = molecular target: T1, Serotonin 2 (5-HT2) receptor; assay: as §6; type: functional; method in brief: as §1
Mus musculus [17] = assay: The inhibition of compound was measured for 5 min in head twitches of mice induced by 5-HTP(100 mg/kg, ip) at the dose of 1 mg/kg; type: functional; method in brief: as §5
[18] = test system: Serotonin 2 (5-HT2) receptor (Rattus norvegicus); assay: In vivo inhibitory activity in rats against elevation of blood pressure caused by 5-HT (300 ug/kg, iv) through 5-HT2 receptor after 3h of oral administration at the dose of 3 mg/kg
Mus musculus [19] = assay: The inhibition of compound was measured for 5 min in head twitches of mice induced by 5-HTP(100 mg/kg, ip) at the dose of 30 mg/kg; type: functional; method in brief: as §5
[20] = molecular target: T4, Adrenergic receptor alpha-1 (Rattus norvegicus); assay: In vitro antagonistic activity against the contraction induced by phenylephrine through Alpha-1 adrenergic receptor in rat thoracic aortic strips; type: functional; settings: concentration not given here; method in brief: as §2
[21] = molecular target: T2, Adrenergic receptor alpha-1; assay: In vitro antagonistic activity against the contraction induced by phenylephrine through alpha-1 receptor in rat thoracic aortic strips; type: functional; method in brief: as §2
[22] = molecular target: T4, Adrenergic receptor alpha-1 (Rattus norvegicus); assay: In vivo inhibitory activity in rats against elevation of blood pressure caused by phenylephrine (30 ug/kg, iv) through alpha-1 receptor after 3h of oral administration at the dose of 10 mg/kg; type: functional, organism-based; parameters: dose 10 mg/kg; method in brief: as §4
[23] = molecular target: T4, Adrenergic receptor alpha-1 (Rattus norvegicus); assay: In vivo inhibitory activity in rats against elevation of blood pressure caused by phenylephrine (30 ug/kg, iv) through Alpha-1 adrenergic receptor after 1 hr of oral administration at the dose of 10 mg/kg; type: functional, organism-based; parameters: dose 10 mg/kg; method in brief: as §4
[24] = molecular target: T4, Adrenergic receptor alpha-1 (Rattus norvegicus); assay: In vitro antagonistic activity against the contraction induced by phenylephrine through Alpha-1 adrenergic receptor in rat thoracic aortic strips; NC = non-competitive inhibition; type: functional; method in brief: as §2
[25] = molecular target: T3, Serotonin 2 (5-HT2) receptor (Rattus norvegicus); assay: In vitro antagonistic activity against the contraction induced by 5-HT through 5-hydroxytryptamine 2 receptor in rat thoracic aortic strips; NC=non competitive antagonism; type: functional; settings: filed as antagonist; method in brief: as §1

| SMILES | pA2 [2] | inhibition [4] [%] | inhibition in vivo at 3 mg/kg (Mus musculus [6]) [%] | inhibition [8] [%] | inhibition [10] [%] | inhibition [12] [%] | inhibition in vivo at 10 mg/kg (Mus musculus [15]) [%] | further results |
| --- | --- | --- | --- | --- | --- | --- | --- | --- |
| O=c1n(CCN2CCC(=C(c3ccc(F)cc3)c3ccc(F)cc3)CC2)nc2ccccn12 | 6.6 | 6 |  |  |  |  |  | pA2 [1]: 7; inhibition [3]: 58% |
| O=C(c1ccc(F)cc1)C1CCN(CCn2c(=O)nc3n(c2=O)CCCC3)CC1 | 6.9 | 33 | 67 | 93 | 90 | 83 | 80 | inhibition [5]: 33%; inhibition in vivo at 1 mg/kg (Mus musculus [7]): 81%; inhibition [9]: 93%; inhibition in vivo at 0.1 mg/kg (Mus musculus [11]): 49%; inhibition in vivo at 0.3 mg/kg (Mus musculus [13]): 59%; pA2 [14]: 8.1 |
| O=C(c1ccc(Cl)cc1)C1CCN(CCn2nc3n(c2=O)CCCC3)CC1 | 7.2 | 16 |  |  |  |  |  | inhibition [3]: 83%; pA2 [16]: 7.2 |
| O=C(c1ccc(F)cc1)C1CCN(CCn2c(=O)[nH]c3ccccc3c2=O)CC1 [KETANSERIN] | 7.8 | 91 | 92 | 96 | 100 | 84 | 100 | inhibition [5]: 91%; inhibition in vivo at 1 mg/kg (Mus musculus [7]): 93%; inhibition in vivo at 0.1 mg/kg (Mus musculus [11]): 49%; inhibition in vivo at 0.3 mg/kg (Mus musculus [13]): 88% |
| Cc1nc2sccn2c(=O)c1CCN1CCC(=C(c2ccc(F)cc2)c2ccc(F)cc2)CC1 [RITANSERIN] | 7.5 | 7 | 95 |  |  |  | 100 | inhibition in vivo at 1 mg/kg (Mus musculus [17]): 80% |
| O=c1n(CCN2CCC(=C(c3ccc(F)cc3)c3ccc(F)cc3)CC2)nc2n1CCCC2 |  |  | 13 | 76 | 87 | 78 | 55 | inhibition [18]: 11%; inhibition in vivo at 30 mg/kg (Mus musculus [19]): 85%; inhibition [20]: 14%; pA2 [21]: 7; inhibition [9]: 96%; inhibition [22]: 4%; inhibition [23]: 14%; pA2 [14]: 8.6 |
| O=C(c1ccc(F)cc1)C1CCN(CCCn2nc3n(c2=O)CCCCC3)CC1 |  |  |  |  |  |  |  | pA2 [24]: Non-competitive inhibition; pA2 [25]: Non-competitive antagonist |
